Source: ChEMBL document CHEMBL1629709, “Inhibition of melanogenesis and oxidation by protocatechuic acid from Origanum vulgare (oregano)” (J Nat Prod, 2010)
Converted amounts (≈) assume the structure as drawn. The source made the active and inactive calls. The calls are words filed in the database; no cut-off is given here.

Key:
[1] = system: Radical scavenging activity; assay: Antioxidant activity assessed as DPPH radical scavenging activity at 100 ug/ml after 30 mins; type: functional
How it was run: (§1)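 Sample (100 µL) added to 900 µL of 0.1 mM ethanolic DPPH and kept 30 min in the dark, then A517 read. Scavenging (%) = (1 − Asample/Acontrol) × 100. Control lacks test agent; ascorbic acid used as standard. EC50 estimated from the % inhibition versus concentration plot; mean ± SD, n = 3.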

[2] = Antioxidant activity in mouse BNL-CL2 cells assessed as inhibition of H2O2-induced ROS production at 20 ug/ml by DCFHDA assay; type: functional; conditions: BNL CL.2, values are per cent of control
How it was run: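 BNLCL2 cells (1 × 10^5 cells/mL) exposed 24 h to 20 µg/mL agent. Detached, washed, loaded with 10 µM DCFH-DA in PBS for 30 min at 37 °C, then stimulated with 0.1 mM H2O2 for 30 min at 37 °C. DCF fluorescence read at ex 504/em 524 nm against H2O2-treated cells. Independent triplicates.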

[3] = system: Radical scavenging activity; assay: Antioxidant activity assessed as DPPH radical scavenging activity at 5 ug/ml after 30 mins; type: functional; how it was run: as §1
[4] = system: Radical scavenging activity; assay: Antioxidant activity assessed as DPPH radical scavenging activity after 30 mins; type: functional; how it was run: as §1
[5] = Antioxidant activity assessed as trolox equivalent of ABTS radical scavenging activity after 12 to 16 hrs; type: functional
How it was run: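 ABTS (7 mM) oxidized with 2.45 mM potassium persulfate (final) in the dark at room temperature for 12–16 h. Diluted with ethanol to A734 0.70 ± 0.02 at 30 °C. 0.1 mL sample added to 2.9 mL, 20 min at 30 °C, A734 read. TEAC reported as mg Trolox/g, from the concentration giving the same absorbance change as 1 mg Trolox.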

[6] = target: T1, Tyrosinase (Mus musculus) (UniProt P11344); assay: Inhibition of DOPA oxidase activity of tyrosinase in mouse B16 cells at 10 to 20 ug/ml after 72 hrs by colorimetry; type: cell-based
T1 sequence (whole entry): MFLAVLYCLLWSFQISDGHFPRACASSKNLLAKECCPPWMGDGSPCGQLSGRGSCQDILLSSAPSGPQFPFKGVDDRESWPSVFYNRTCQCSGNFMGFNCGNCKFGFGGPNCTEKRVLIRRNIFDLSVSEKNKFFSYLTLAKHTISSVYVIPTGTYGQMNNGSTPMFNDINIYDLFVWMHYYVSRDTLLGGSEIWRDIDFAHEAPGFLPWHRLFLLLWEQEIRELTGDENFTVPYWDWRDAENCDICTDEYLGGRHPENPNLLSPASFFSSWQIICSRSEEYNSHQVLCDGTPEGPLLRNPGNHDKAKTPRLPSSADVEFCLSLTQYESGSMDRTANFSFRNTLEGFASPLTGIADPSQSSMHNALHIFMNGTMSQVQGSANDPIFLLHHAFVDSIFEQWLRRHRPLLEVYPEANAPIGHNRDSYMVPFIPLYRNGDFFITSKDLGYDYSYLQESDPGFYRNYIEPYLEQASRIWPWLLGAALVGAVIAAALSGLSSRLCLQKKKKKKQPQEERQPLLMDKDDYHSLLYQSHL
How it was run: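 B16 cells (1 × 10^5 cells/mL) plated ≥24 h, then α-MSH (1 µM) alone or with 10 or 20 µg/mL agent for 72 h. Lysed in 50 mM sodium phosphate pH 6.8 with 1% Triton X-100 and freeze-thawed. Substrate of 6.3 mM MBTH, 1.1 mM DOPA, pH 7.1 buffer with 4% DMF added. 37 °C for 4 h, A508 read against α-MSH control; independent triplicates.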

B16 [7] = assay: Cytotoxicity against mouse B16 cells up to 100 ug/ml after 72 hrs by MTT assay; type: cell-based; conditions: b16, 72 h
How it was run: (§2)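 B16 or Hs68 cells (1 × 10^4/well) seeded ≥24 h in DMEM with 10% FBS, then treated 72 h with 0, 5, 10, 20, 50, 100 µg/mL. MTT (0.5 mg/mL) for 4 h, formazan dissolved in DMSO, A570 read. Viability given as % of 0.1% DMSO vehicle culture; independent triplicates, mean ± SD.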

[8] = system: Radical scavenging activity; assay: Antioxidant activity assessed as DPPH radical scavenging activity at 20 ug/ml after 30 mins; type: functional; how it was run: as §1
[9] = target: T1, Tyrosinase (Mus musculus); assay: Inhibition of tyrosinase in mouse B16 cells at 10 to 20 ug/ml after 72 hrs by spectrophotometry; type: cell-based
How it was run: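 B16 cells (1 × 10^5 cells/mL) plated ≥24 h, then α-MSH (1 µM) alone or with 10 or 20 µg/mL agent for 72 h. Lysed in 50 mM sodium phosphate pH 6.8 with 1% Triton X-100 and freeze-thawed. 100 µL of 10 mM DOPA added, 37 °C for 4 h, DOPA oxidation read at A475 against α-MSH control; independent triplicates.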

[10] = system: Radical scavenging activity; assay: Antioxidant activity assessed as DPPH radical scavenging activity at 1 ug/ml after 30 mins; type: functional; how it was run: as §1
Hs68 = assay: Cytotoxicity against human HS68 cells up to 100 ug/ml after 72 hrs by MTT assay; type: cell-based; conditions: hs68, 72 h; how it was run: as §2
[11] = system: Radical scavenging activity; assay: Antioxidant activity assessed as DPPH radical scavenging activity at 10 ug/ml after 30 mins; type: functional; how it was run: as §1
B16 [12] = assay: Antimelanogenic activity in mouse B16 cells assessed as decrease in MITF expression at 20 ug/ml after 72 hrs by Western blotting; type: functional, cell-based
How it was run: (§3)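 B16 cells (1 × 10^5 cells/mL) given α-MSH (1 µM) alone as control or α-MSH plus 20 µg/mL compound, 72 h. Lysis at 4 °C for 20 min in Tris-HCl pH 7.5 buffer with 1% Triton X-100, EGTA, NaCl and PMSF. 40 µg protein run on 12.5% SDS-PAGE and transferred to nitrocellulose. Blocked in 5% skim milk. Probed with target and β-actin antibodies, HRP secondary, ECL detection.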

Brain = assay: Antioxidant activity in mouse brain assessed as Fe2+/ascorbate-induced lipid peroxidation up to 100 ug/ml by TBARS assay relative to control
Liver [13] = assay: Antioxidant activity in mouse liver assessed as inhibition of Fe2+/ascorbate-induced lipid peroxidation up to 100 ug/ml by TBARS assay relative to control; type: functional, tissue-based
How it was run: (§4)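 Male ICR mice, 7 weeks, 30–35 g. Liver or brain homogenized 1:1 (w/v) in ice-cold 40 mM Tris-HCl pH 7.4 and spun at 3000g. Supernatant incubated with sample (20 or 100 µg/mL), 10 µM FeSO4 and 0.1 mM ascorbic acid, 37 °C for 1 h. TCA then TBA added, 80 °C for 20 min, A532 of MDA-TBA read with MDA standard; % inhibition versus control.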

Liver [14] = assay: Antioxidant activity in mouse liver assessed as inhibition of Fe2+/ascorbate-induced lipid peroxidation up to 20 ug/ml by TBARS assay relative to control; type: functional, tissue-based; how it was run: as §4
B16 [15] = assay: Antimelanogenic activity in mouse B16 cells assessed as decrease in MCIR expression at 20 ug/ml after 72 hrs by flow cytometry assay; type: functional; conditions: B16, 72 h
How it was run: (§5)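 B16 cells (1 × 10^5 cells/mL) given α-MSH (1 µM) alone or with 20 µg/mL compound for 72 h. Mouse primary antibodies (1:300) 45 min at 4 °C, FITC anti-mouse IgG (1:500) 30 min at 4 °C. Read by flow cytometry against a normal mouse IgG1 isotype control; n = 3.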

B16 [16] = assay: Antimelanogenic activity in mouse B16 cells assessed as decrease in TRP2 expression at 20 ug/ml after 72 hrs by Western blotting; type: functional, cell-based; how it was run: as §3
[17] = Antioxidant activity assessed as reducing capacity of the compound up to 100 ug/ml after 20 mins; type: functional
How it was run: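 Sample (0.2 mL; 0, 1, 5, 10, 20, 100 µg/mL) mixed with sodium phosphate buffer pH 6.6 and 1% potassium ferricyanide, 50 °C for 20 min. 10% TCA added, centrifuged at 10000g for 10 min. Upper layer mixed with water and 0.1% FeCl3. A700 taken directly as reducing power; ascorbic acid standard; mean ± SD, n = 3.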

B16 [18] = assay: Antimelanogenic activity in mouse B16 cells assessed as decrease in MITF expression at 20 ug/ml after 72 hrs by flow cytometry assay; type: functional; conditions: B16, 72 h; how it was run: as §5
B16 [19] = assay: Antimelanogenic activity in mouse B16 cells assessed as decrease in TRP1 expression at 20 ug/ml after 72 hrs by flow cytometry assay; type: functional; conditions: B16, 72 h; how it was run: as §5
B16 [20] = assay: Antimelanogenic activity in mouse B16 cells assessed as decrease in TRP1 expression at 20 ug/ml after 72 hrs by Western blotting; type: functional, cell-based; how it was run: as §3
B16 [21] = assay: Effect on nuclear morphology of mouse B16 cells at 20 ug/ml after 72 hrs by Hoechst 33342 staining in presence of alpha-MSH; type: ADME, cell-based; conditions: b16, 72 h
How it was run: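 B16 cells (1 × 10^5 cells/mL) given α-MSH (1 µM) alone or with 20 µg/mL compound for 72 h. Fixed in 4% paraformaldehyde, nuclei stained with 0.1 µg/mL Hoechst 33342, and viewed by inverted fluorescence microscopy (200×).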

[22] = Antioxidant activity assessed as inhibition of Fe2+/ascorbate-induced lipid peroxidation by TBA assay; type: functional
How it was run: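 Commercial liposomes (225–250 nm) with 10 mM FeSO4 and 10 mM ascorbic acid (11 µL each) plus compound in 50 mM sodium phosphate buffer pH 7.4, 2.5 mL final volume, 37 °C for 1 h. Stopped with TBA/TCA and EDTA, then heated at 100 °C for 20 min. Centrifuged and MDA adduct read at A532. Four replicates; inhibition (%) = (1 − Asample/Acontrol) × 100.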

B16 [23] = assay: Antimelanogenic activity in mouse B16 cells assessed as inhibition of alpha-MSH-induced melanin formation after 72 hrs by spectrophotometry; type: functional, cell-based
How it was run: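 B16 cells (1 × 10^5 cells/mL) grown 24 h, then α-MSH (1 µM) plus 10 or 20 µg/mL compound in phenol red-free DMEM for 72 h. Melanin released into the medium read at OD 405 nm and expressed as % of 0.1% DMSO vehicle control. Independent triplicate experiments, mean ± SD.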

[24] = Antioxidant activity assessed as ferrous ion chelating effect after 10 mins; type: functional
How it was run: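 Ferrozine method. 10 µL sample with 20 µL of 2 mM FeCl2 for 5 min, then 40 µL of 5 mM ferrozine added and volume brought to 1 mL with water. Shaken and held 10 min at room temperature, A562 read. EDTA as positive control. Chelation (%) = (1 − Asample/Acontrol) × 100.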

B16 [25] = assay: Antimelanogenic activity in mouse B16 cells assessed as decrease in MC1R expression at 20 ug/ml after 72 hrs by Western blotting; type: functional, cell-based; how it was run: as §3
B16 [26] = assay: Antimelanogenic activity in mouse B16 cells assessed as decrease in tyrosinase expression at 20 ug/ml after 72 hrs by Western blotting; type: functional, cell-based; how it was run: as §3
B16 [27] = assay: Antimelanogenic activity in mouse B16 cells assessed as decrease in tyrosinase expression at 20 ug/ml after 72 hrs by flow cytometry assay; type: functional; conditions: B16, 72 h; how it was run: as §5
B16 [28] = assay: Antimelanogenic activity in mouse B16 cells assessed as decrease in TRP2 expression at 20 ug/ml after 72 hrs by flow cytometry assay; type: functional; conditions: B16, 72 h; how it was run: as §5

Row | EC50 [4] | EC50 [5] | inhibition [6] | inhibition [9] | SMILES | Activity [1] | response, % of control at 20 µg/mL [2] | Activity [3] | Activity (B16 [7]) | Activity [8] | Activity [10] | Activity (Hs68) | Activity [11] | other results
1 | 4.2 µg/mL (≈ 23.8 µM) | 4.9 µg/mL | 41.7% | 29.8% | O=C1O[C@H]([C@@H](O)CO)C(O)=C1O [ASCORBIC ACID] | 87.6% | 102% | 62.5% | Toxic | 81.4% | 0% | Toxic | 71.3% | –
2 | – | – | – | – | Cc1c(C)c2c(c(C)c1O)CCC(C)(C(=O)O)O2 (configuration not stated) [TROLOX] | – | 81.2% | – | – | – | – | – | – | –
3 | 2.1 µg/mL (≈ 13.6 µM) | 4 µg/mL | 57.4% | 22.2% | O=C(O)c1ccc(O)c(O)c1 [PROTOCATECHUIC ACID] | 82.7% | 85.1% | 68.4% | Non-toxic | 74.6% | 43% | Non-toxic | 70.4% | inhibition (B16 [12]): Active; MDA-TBA level relative to control (Brain): 14.9%; Activity (Liver [13]): Dose-dependent effect; Activity (Liver [14]): Dose-dependent effect; inhibition at 20 µg/mL (B16 [15]): 21.1%; inhibition (B16 [16]): Active; Activity [17]: inactive; inhibition at 20 µg/mL (B16 [18]): 46.6%; inhibition at 20 µg/mL (B16 [19]): 54.6%; inhibition (B16 [20]): Active; Activity (B16 [21]): Non-toxic; inhibition [22]: Dose-dependent effect; inhibition (B16 [23]): Dose-dependent effect; Activity [24]: inactive; inhibition (B16 [25]): Active; inhibition (B16 [26]): Active; inhibition at 20 µg/mL (B16 [27]): 34.8%; inhibition at 20 µg/mL (B16 [28]): 29.3%
4 | – | – | 30.9% | 33.1% | OC[C@H]1O[C@@H](Oc2ccc(O)cc2)[C@H](O)[C@@H](O)[C@@H]1O [ARBUTIN] | – | – | – | Toxic | – | – | Toxic | – | –
